Results as given in the EternaBench riboswitch data.

Tested on: MS2 coat protein
Assay: apparent Kd, MS2 coat protein; higher = weaker binding; RNA-MaP array; FMN 200 µM where present
In short: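 The apparent Kd comes from binding curves fitted cluster by cluster, filtered, and summarised as a median. Those curves followed SNAP-549-labelled MS2 coat protein from 0.7 or 1.5 nM, doubling to 3 µM, on Illumina sequencing-chip clusters where stalled E. coli RNA polymerase had transcribed the designs, without and then with constant ligand. The buffer was 100 mM Tris-HCl pH 7.5, 80 mM KCl, 4 mM MgCl2, BSA, DTT, yeast tRNA and Tween-20, and green signal was normalised to red-channel RNA signal and control-cluster median Fmax.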

[1] = designed as: ON switch for flavin mononucleotide, no ligand
[2] = ligand present: flavin mononucleotide, designed as: ON switch for flavin mononucleotide
[3] = designed as: OFF switch for flavin mononucleotide, no ligand
[4] = ligand present: flavin mononucleotide, designed as: OFF switch for flavin mononucleotide

Row | Sequence | apparent Kd [1] [µM] | apparent Kd [2] [µM] | apparent Kd [3] [µM] | apparent Kd [4] [µM]
1 | GCACAUGAGGAUCACCCAUGUCGGGAGGAUAUCUAGGCUGGGCGAUGCUAGGGCGGCCUCUGCUUAGAGAAGGCCCAUAAAAUC | 0.197 | 0.0334 |  | 
2 | AAGUAGAUCCGAGGAUAUACAAGGCGGAAACGCUACAUGAGGAUCACCCAUGUAGAAGGCGGAUCUACAGGUACUAAAGUACCA |  |  | 0.00584 | 0.0105
3 | AUAAUGCGUGCUACGCAAAAUAACGCAGAAGGCCAACAUGAGGAUCACCCAUGUAAAAGAAAGAUGGAGGAUAUGCGGUUUGGC | 0.051 | 0.00674 |  | 
4 | UGUUGUAAACAGAACAUGAGGAUCACCCAUGUGCUCUCGUGUAAGGAUAUACAUUCGUAUGGAAAGUAGAAGGUACUAAUUAUG | 0.103 | 0.117 |  | 
5 | UUUACAUGAGGAUCACCCAUGUAUGUCACCCAUGUGUGUAAUCAGGAUAUGAUAUCAAUAAUAAAUUAGAAGGGAUAACAUGAG | 0.0595 | 0.0751 |  | 
6 | UAUAUAUAGUAAGGAUAUGUAUUUAUUUUACAAACAGAAGGUACUGACAUGAGGAUCACCCAUGUUUUAGUGUGGGCAUGUAGA |  |  | 0.0611 | 0.0761
7 | AAAUCAGUAGGAUAUACGAUUUUAUGCUAGAUAGAGGGACCACAUGAGGAUCACCCAUGUAGAAGGACUAGAUA |  |  | 0.0202 | 0.0214
8 | ACAUGAGACUAAGGAUAUGAUGUACCUAUAUGUGACAUGAGGAUCACCCAUGUGGUAAGUAUGAUUCAGAAGGUAGAGAUAUGU | 0.0987 | 0.0326 |  | 
9 | CAGUACUGAGGAUAUACAUGAGGAUCACCCAUGUGUUCCAGCUUGGAAACUAGCAAAAGUAGAAGGCAGUACUG |  |  | 0.0148 | 0.158
10 | AACAGCUCGUCAGGAUAUACGUCACUGCGUCAGCAGUGUGGUAAGAUCACAUGAGGAUCACCCAUGUAGAAGGGACGAGCUGAU |  |  | 0.0143 | 0.267
11 | GCUAGUAUUGCAGGAUAUUGAGAAUAAUUAUUACAAGAAGGGCAUAACAUGAGGAUCACCCAUGUUUUCCUUAAUGAUACUAGC |  |  | 0.00533 | 0.00559
12 | GCAUGCGUUCGAGGAUAUCGGUGAGCAACGGAACGAGAAGGCGAUCGAAUGUCACAUAUUAUGUACAUGAGGAUCACCCAUGUA | 0.104 | 0.0434 |  | 
13 | AGUUGGCGAGGAUAUACAUGAGGAUCACCCAUGUGAAGAAGAAUAGUGAGGAAGAAAAGUAGAAGGCGCUGACA |  |  | 0.047 | 0.26
14 | AUUGAUGUUGAGGAUAUGCUUUUAUUUAUUAUAGCAGAAGGCGAUACAUGAGGAUCACCCAUGUUCAUGGCUUU |  |  | 0.0118 | 0.0149
15 | CGCUCAGAGAACGAUACGAAUAGACAUGAGGAUCACCCAUGUAGAAGGACAACGGAAUAAACGUUGUAGGAUAUACAUUUAGUG |  |  | 0.0343 | 0.0904
16 | GGAUAGGACAGAGGAUAUACGUGCUAGAGAUACUAGCAAAGUUUCCUCACAUGAGGAUCACCCAUGUAGAAGGCUGUCCUAUCG |  |  | 0.0218 | 0.505
17 | GUGUACAGAGGAUAUACACGAGGAGUUACGAAAGUAACUUCACAUGAGGAUCACCCAUGUAGAAGGCUGUACAC |  |  | 0.0253 | 0.0366
18 | UUAUGAGAGCAGGAUAUCUUAUAUUUUUAUUAAAGAGAAGGGCUCACAUGAGGAUCACCCAUGUGGUCCUAGAU |  |  | 0.0559 | 0.598
19 | ACAUUUUAUGCAGGAUAUUGACUUUGGAUUAAACAAGAAGGGCAUUACAUGAGGAUCACCCAUGUUUUAUUGGUAUAUAAGUUC |  |  | 0.0139 | 0.0171
20 | UGAUAACAUGUAGGAUAUCCAGCAUUGACCAUCGGAGAAGGACAUGAGGAUCACCCAUGUACCGAUACAAUGGGAUAACGCAAU |  |  | 0.0154 | 0.018
21 | GUGAACAUGAGGAUCACCCAUGUAGCUCACUGCCAGUGGCUACAGGAUAUAGCACCUCGAGAGUGCUAGAAGGGUGGCCUAGAA | 0.106 | 0.0339 |  | 
22 | UUUAUGUGAGGAUAUACGAAUAGUAAGUAAGUAUUACAGACGUAGAAGGCACAUGAGGAUCACCCAUGUGAACC |  |  | 0.0386 | 0.078
23 | GUUAAUUAGUGAGGAUAUACAGAGAGUGAAGCUGUAGAAGGCACAUUCCUCAAGACAUGAGGAUCACCCAUGUGAUAAUAAGAU |  |  | 0.0374 | 0.105
24 | AAGCGACAUGAGGAUCACCCAUGUAGCAGGGUCAGAGGAUAUUUGAGCUUGGUGAGGGUUAAAGAAGGUUGAAAUC | 0.0252 | 0.0331 |  | 
25 | GGACGUCACAUUUACAUGAGGAUCACCCAUGUCUCUUGACAUGAGGAUAUGGAUCCUAAUUGGAUCCAGAAGGCAUGGACGUCC | 1.13 | 0.153 |  | 
26 | CUCAUGUGAGGAUAUGUGAUCAACCUUCUGUAUAGAUGAUUACAGAAGGCACAUGAGGAUCACCCAUGUAGAUC |  |  | 0.106 | 0.125
27 | GUGUACUGAGGAUAUGCUGGAAUCUAGCGAAGCUAGGUUCCACAUGAGGAUCACCCAUGUAGAAGGCGGUACAC |  |  | 0.0342 | 0.0137
28 | GCGUCAGAAUUAAUUGUGACAAGCAGAAGGCUAUAUCUUAUGUUAGACAUGAGGAUCACCCAUGUAGAGGAUAUGCAGUUACAC |  |  | 0.00787 | 0.0142

Row | Sequence | apparent Kd [1] [µM] | apparent Kd [2] [µM] | apparent Kd [3] [µM] | apparent Kd [4] [µM]
29 | UCACGGUAUGUAGGAUAUGCAUAGCAUUGCUAUGCAGAAGGACAUGAGGAUCACCCAUGUAUGUAUUCCAUACUAAUCCCGUGC |  |  | 0.00601 | 0.00603
30 | UGGUCAUGAUCAGGAUAUUAACAUGGGCUACAUUAAGAAGGGAUAGUGAGAUACGAACUGAACAUGAGGAUCACCCAUGUUGUU | 0.24 | 0.104 |  | 
31 | UGUUGUUGAUAGGAUAUACAGGUAGGAGUAGGAGUAGAAGGAUCUACAUGAGGAUCACCCAUGUAGGAGUGAGA |  |  | 0.0161 | 0.0177
32 | GUGUACGUAGGAUAUACAUGAGGAUCACCCAUGUGAAUAAGAUAGAAUAAGAUAAAGUGUAGAAGGACGAGUGU |  |  | 0.0373 | 0.0305
33 | UGUCGGAGCAGAGGAUAUACAUGAGGAUCACCCAUGUAAUAAAGUGAAGCCUGGACACAGGCAAUGUAGAAGGCUGCUCCGACA |  |  | 0.0127 | 0.0879
34 | GUAGCAUUCUGAGGAUAUCCAUACCGGAAACGGACAUGAGGAUCACCCAUGUGGCGAAAGCCUUGGGAGAAGGCAGUAUGCUAC | 0.00487 | 0.00434 |  | 
35 | AACGUGUCAGGAUAUGCUGCUCGUCACGAAAGUGAUGAGUAGCAGAAGGGACAUGAGGAUCACCCAUGUAAAGA |  |  | 0.153 | 0.101
36 | GGUCAGGGUGUGAGGAUAUUUACCUAUCACAGUGUGAAGAAGGCACAUGAGGAUCACCCAUGUUAACUGCGGGC |  |  | 0.0517 | 0.0767
37 | CUUUAGCUAGGAUAUACAUGAGGAUCACCCAUGUUAGCGGCCAAUUGGACCGCGGGUUGUAGAAGGAGCAUUAA |  |  | 0.0375 | 0.0503
38 | UAUUAAUACGAAGGAUAUGGUUACAUGAGGAUCACCCAUGUAUGUAUAUUGAUCUAGAUUUUUAACCAGAAGGUCGUGAGUAAA |  |  | 0.0349 | 0.059
39 | CACGAUGAUGUAGGAUAUAUGCUGGAAUACAGCAUAGAAGGACAUGAGGAUCACCCAUGUUAAGUGCCUCCAAGUAACAUCGUG |  |  | 0.0154 | 0.0225
40 | UGAUCGAGAGAUCUUAGAUUCUGCAAGGAUAUGCAAGAGUUGCGCUUUACAUGAGGAUCACCCAUGUAGAAGGUGUAGAGUCUA |  |  | 0.00627 | 0.00662
41 | UUUUCGAACCGAGGAUAUCCUUAUAAGAAACAUGAGGAUCACCCAUGUAAAGGGAAUUAUUUGUAGGAGAAGGCGGAUUUUGUU | 0.0444 | 0.0299 |  | 
42 | AAGAAGUCAGGAUAUGCUGCUCGUCACUUGCGUGAUGAGUAGCAGAAGGGACAUGAGGAUCACCCAUGUAAAGA |  |  | 0.0325 | 0.0674
43 | GUUGCGUUUGUGAGGAUAUGCUGGUCCUUGGUUCGGCAGAAGGCACAUGAGGAUCACCCAUGUGGUGUCGUUCC |  |  | 0.0142 | 0.0224
44 | GCGAAUUUGUGAGGAUAUACAUAAUUUAUAACUGUAGAAGGCACAAACCUCAAGACAUGAGGAUCACCCAUGUGGAAUUUCGCU |  |  | 0.131 | 0.192
45 | CGCUACGUUUCGUAGCAGCUAGGUGAGGAUAUUCAAUUUUUCACAUGAGGAUCACCCAUGUAUGUGAAGAAGGCGCCUAGAAAG | 0.0118 | 0.00564 |  | 
46 | CUUAAGGCAGGAUAUGCUUUUUGUGACAUGAGGAUCACCCAUGUGAUGCAGUUUGGGUUUGCAGAAGGGCCUGAGU |  |  | 0.111 | 0.0612
47 | UUUUAGAGAGGAUAUAUAAAGUGAAACAUGAGGAUCACCCAUGUAAUUUUAUGGAUGUAAAUAGAAGGCUCAUUUA |  |  | 0.0333 | 0.0286
48 | GGGCUUUGGGAGAAGGUACAUUAAAUUAGUUUAACAUGAGGAUCACCCAUGUAAGGAUAUCCCAUCUUGUAUUAUUAUACAGCC |  |  | 0.011 | 0.0133
49 | GGCUCUAGAGGAUAUACAAACUGAUCCUCAGAGCGCCGGCUACAUGAGGAUCACCCAUGUAGAAGGUUGGAGUC |  |  | 0.0156 | 0.0131
50 | GCCAUCGCAUGAGGAUAUGCUCCGGUUUCCGGAGCAGAAGGCAUGUCAUAAAACAUGAGGAUCACCCAUGUAGUUAAGAUGGCA | 0.00886 | 0.00518 |  | 
51 | UUGGACGUCGUAGGAUAUGUAGGGUAUUCCUACAUGAGGAUCACCCAUGUUGACAUGGAAGAAGGACAGAAGGACGAUGUCCAU | 0.183 | 0.00494 |  | 
52 | GGUGCGUAUGUGAGGAUAUGCUGGUCCUUGGAUCAGCAGAAGGCACAUGAGGAUCACCCAUGUGGUGUCGUGCC |  |  | 0.114 | 0.0208
53 | CAGUACUGAGGAUAUACAUGAGGAUCACCCAUGUGUUCCAGCUAGGAAACUAGCAAAUGUAGAAGGCAGUACUG |  |  | 0.212 | 0.317
54 | UGGUACUAGGGAGGAUAUGGGAAGAUACAUGAGGAUCACCCAUGUUUAAGAAUACCGAGAGGCAACUAGAAGGCCCUAGUACCU | 0.192 | 0.0133 |  | 
55 | ACAUCUAGAGGAUAUACAUGAGUGAUACACGUAUUUCCACUACAUGAGGAUCACCCAUGUAGAAGGCUAGAUGA |  |  | 0.05 | 0.0169
